pIC50: −log10 of the molar value.
Experiments:
[1] = target: T1, 1-deoxy-D-xylulose 5-phosphate reductoisomerase, apicoplastic (Plasmodium falciparum (isolate 3D7), UniProt Q8IKG4); assay: Inhibition of recombinant Plasmodium falciparum IspC expressed in Escherichia coli using 1-deoxy-D-xylulose 5-phosphate as substrate by photometric assay
T1 sequence (Q8IKG4 whole entry): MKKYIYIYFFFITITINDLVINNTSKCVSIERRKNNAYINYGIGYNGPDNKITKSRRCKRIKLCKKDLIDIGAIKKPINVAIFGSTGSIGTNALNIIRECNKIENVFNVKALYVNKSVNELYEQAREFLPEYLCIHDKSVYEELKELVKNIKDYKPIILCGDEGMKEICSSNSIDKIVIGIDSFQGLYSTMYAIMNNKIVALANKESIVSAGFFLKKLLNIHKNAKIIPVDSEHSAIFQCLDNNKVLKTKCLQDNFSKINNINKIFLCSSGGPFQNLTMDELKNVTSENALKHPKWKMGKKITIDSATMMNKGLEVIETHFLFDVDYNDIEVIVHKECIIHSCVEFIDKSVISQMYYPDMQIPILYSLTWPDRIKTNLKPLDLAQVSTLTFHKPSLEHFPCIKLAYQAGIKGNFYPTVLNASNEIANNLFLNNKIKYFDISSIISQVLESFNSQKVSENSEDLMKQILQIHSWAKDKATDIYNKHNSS
Outline: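 P. falciparum IspC expressed in E. coli. Reaction mix: 100 mM Tris-HCl pH 7.6, 5 mM MnCl2, 5 mM DTT, 0.5 mM NADPH, 0.02 U enzyme. Inhibitor tested as a 1:3 series from 200 to 0.003 µM. Started with 0.5 mM DXP; read at 340 nm, room temperature. IC50 calculated from at least eight data points; generally two to three independent determinations.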

[2] = target: T2, 1-deoxy-D-xylulose 5-phosphate reductoisomerase (Escherichia coli, UniProt W8T2T2); assay: Inhibition of recombinant Escherichia coli IspC expressed in Escherichia coli M15 using 1-deoxy-D-xylulose 5-phosphate as substrate by photometric assay
T2 sequence (W8T2T2 whole entry): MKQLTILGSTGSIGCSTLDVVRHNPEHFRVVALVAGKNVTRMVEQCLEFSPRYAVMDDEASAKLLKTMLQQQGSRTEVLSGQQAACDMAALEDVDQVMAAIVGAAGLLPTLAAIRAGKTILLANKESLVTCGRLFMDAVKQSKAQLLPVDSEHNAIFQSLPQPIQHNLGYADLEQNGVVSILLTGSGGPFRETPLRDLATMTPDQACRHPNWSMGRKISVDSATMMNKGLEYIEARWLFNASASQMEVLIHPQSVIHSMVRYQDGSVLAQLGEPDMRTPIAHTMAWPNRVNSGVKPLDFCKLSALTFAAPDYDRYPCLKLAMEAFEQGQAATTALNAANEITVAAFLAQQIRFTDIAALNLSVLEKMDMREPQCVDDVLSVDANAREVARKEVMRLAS
Outline: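 E. coli IspC, His-tagged, expressed in E. coli M15 pREP4 (IPTG 1 mM, 36 h at 20 °C) and purified by Ni2+-chelate chromatography to about 95% purity. Reaction mix: 100 mM Tris-HCl pH 7.6, 5 mM MnCl2, 5 mM DTT, 0.5 mM NADPH, 0.02 U enzyme. Inhibitor tested as a 1:3 series from 200 to 0.003 µM. Started with 0.5 mM DXP; NADPH consumption read at 340 nm, room temperature. IC50 fitted from at least eight points.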

[3] = target: T3, 1-deoxy-D-xylulose 5-phosphate reductoisomerase (Mycobacterium tuberculosis, UniProt P9WNS1); assay: Inhibition of recombinant Mycobacterium tuberculosis IspC expressed in Escherichia coli M15 using 1-deoxy-D-xylulose 5-phosphate as substrate by photometric assay
T3 sequence (P9WNS1 whole entry): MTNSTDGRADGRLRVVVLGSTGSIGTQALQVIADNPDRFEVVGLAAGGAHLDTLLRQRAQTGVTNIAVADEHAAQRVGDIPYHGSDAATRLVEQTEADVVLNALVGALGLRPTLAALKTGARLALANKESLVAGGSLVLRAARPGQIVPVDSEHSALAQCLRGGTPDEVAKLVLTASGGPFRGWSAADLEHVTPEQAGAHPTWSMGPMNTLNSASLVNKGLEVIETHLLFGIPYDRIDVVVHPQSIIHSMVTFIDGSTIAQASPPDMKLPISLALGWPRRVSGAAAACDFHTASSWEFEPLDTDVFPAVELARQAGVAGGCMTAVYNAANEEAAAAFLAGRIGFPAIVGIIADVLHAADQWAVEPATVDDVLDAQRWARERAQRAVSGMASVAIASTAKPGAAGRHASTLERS

Plasmodium falciparum [4] = assay: Antimalarial activity against asexual blood stages of Plasmodium falciparum 3D7 infected in human erythrocytes incubated for 3 days by ELISA; format: functional, organism-based; settings: 3D7, 72 h
Outline: (§1)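 Asexual blood-stage P. falciparum cultured in human erythrocytes; growth measured by HRP2 double-site sandwich ELISA. IC50 values are the mean of two independent double determinations.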

HeLa = assay: Cytotoxicity against human HeLa cells assessed as reduction in cell viability incubated for 24 hrs by neutral red assay; format: cell-based
Outline: (§2)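 Cytotoxicity on HeLa monolayers quantified spectrophotometrically, given as the mean of two independent double determinations. SI is HeLa IC50 divided by the P. falciparum 3D7 IC50.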

Acinetobacter baumannii [5] = assay: Antimicrobial activity against Acinetobacter baumannii ATCC BAA747 incubated for 18 hrs by microbroth dilution assay; format: functional; settings: ATCC BAA747, 18 h
Acinetobacter baumannii [6] = assay: Antimicrobial activity against Acinetobacter baumannii ATCC BAA 1605 incubated for 18 hrs by microbroth dilution assay; format: functional; settings: ATCC BAA 1605, 18 h
Escherichia coli [7] = assay: Antimicrobial activity against Escherichia coli ATCC 25922 incubated for 18 hrs by microbroth dilution assay; format: functional; settings: ATCC 25922, 18 h
Escherichia coli [8] = assay: Antimicrobial activity against Escherichia coli ATCC BAA 2469 incubated for 18 hrs by microbroth dilution assay; format: functional; settings: ATCC BAA 2469, 18 h
Klebsiella pneumoniae [9] = assay: Antimicrobial activity against Klebsiella pneumoniae ATCC 13883 incubated for 18 hrs by microbroth dilution assay; format: functional; settings: ATCC 13883, 18 h
Klebsiella pneumoniae [10] = assay: Antimicrobial activity against Klebsiella pneumoniae ATCC 700603 incubated for 18 hrs by microbroth dilution assay; format: functional; settings: ATCC 700603, 18 h
Pseudomonas aeruginosa = assay: Antimicrobial activity against Pseudomonas aeruginosa ATCC 27853 incubated for 18 hrs by microbroth dilution assay; format: functional; settings: ATCC 27853, 18 h
[11] = system: Mycobacterium tuberculosis; assay: Antimycobacterial activity against Mycobacterium tuberculosis H37Rv incubated for 5 days by resazurin dye based assay; format: functional; settings: 120 h
Plasmodium falciparum [12] = assay: Antimalarial activity against asexual blood stages of Plasmodium falciparum Dd2 infected in human erythrocytes incubated for 3 days by ELISA; format: functional, organism-based; settings: Dd2, 72 h; outline: as §1
[13] = Selectivity index, ratio of IC50 for human HeLa cells to IC50 for Plasmodium falciparum 3D7; format: toxicity; settings: read-out: Ratio IC50; outline: as §2

SMILES | pIC50 [1] | pIC50 [2] | pIC50 [3] | pIC50 (Plasmodium falciparum [4]) | pIC50 (HeLa) | MIC (Acinetobacter baumannii [5]) [µM] | MIC (Acinetobacter baumannii [6]) [µM] | MIC (Escherichia coli [7]) [µM] | MIC (Escherichia coli [8]) [µM] | MIC (Klebsiella pneumoniae [9]) [µM] | MIC (Klebsiella pneumoniae [10]) [µM] | MIC (Pseudomonas aeruginosa) [µM] | MIC [11] [µM] | pIC50 (Plasmodium falciparum [12]) | selectivity ratio [13]
COc1cc(OC)cc(C(P(=O)(O)O)S(=O)(=O)CC(=O)NO)c1 (stereo not drawn) | 6.66 | 5.35 | 3.71 | 5.57 | < 3.30 | > 100 | > 100 | > 100 | > 100 | > 100 | > 100 | > 100 | > 100 | – | –
CN(O)C(=O)CS(=O)(=O)C(c1ccccc1)P(=O)(O)O (stereo not drawn) | 5.12 | 4.44 | 3.94 | < 4.00 | – | – | – | – | – | – | – | – | – | – | –
COc1cc(OC)cc(C(P(=O)(O)O)S(=O)(=O)CC(=O)N(C)O)c1 (stereo not drawn) | 5.43 | 4.10 | < 3.00 | < 4.00 | < 3.00 | – | – | – | – | – | – | – | – | – | –
CN(O)C(=O)CS(=O)(=O)C(c1cc(F)cc(F)c1)P(=O)(O)O (stereo not drawn) | 5.26 | 5.37 | 4.36 | 4.72 | < 3.00 | > 100 | > 100 | > 100 | > 100 | > 100 | > 100 | > 100 | > 100 | – | –
Cc1ccc(C(P(=O)(O)O)S(=O)(=O)CC(=O)N(C)O)cc1 (stereo not drawn) | 5.07 | 4.44 | 3.84 | < 4.00 | < 4.30 | > 100 | > 100 | > 100 | > 100 | > 100 | > 100 | > 100 | > 100 | – | –
CN(O)C(=O)CS(=O)(=O)C(c1ccc(Cl)c(Cl)c1)P(=O)(O)O (stereo not drawn) | 6.00 | 4.96 | 4.68 | < 4.00 | < 3.00 | > 100 | > 100 | > 100 | > 100 | > 100 | > 100 | > 100 | > 100 | – | –
CN(O)C(=O)CS(=O)(=O)C(c1cccc2ccccc12)P(=O)(O)O (stereo not drawn) | 3.08 | 4.82 | 3.21 | < 4.00 | < 3.00 | > 100 | > 100 | > 100 | > 100 | > 100 | > 100 | > 100 | > 100 | – | –
Cc1ccc(C(P(=O)(O)O)S(=O)(=O)CC(=O)NO)cc1 (stereo not drawn) | 4.19 | 4.19 | < 3.00 | < 4.00 | – | – | – | – | – | – | – | – | – | – | –
CN(O)C(=O)CSC(c1ccc(Cl)c(Cl)c1)P(=O)(O)O (racemic) | – | – | – | – | – | > 100 | > 100 | > 100 | > 100 | > 100 | > 100 | > 100 | > 100 | – | –
CN(O)C(=O)CSC(c1cccc2ccccc12)P(=O)(O)O (racemic) | – | – | – | – | – | > 100 | > 100 | > 100 | > 100 | > 100 | > 100 | > 100 | > 100 | – | –
Cc1ccc(C(SCC(=O)N(C)O)P(=O)(O)O)cc1 (racemic) | – | – | – | – | – | > 100 | > 100 | > 100 | > 100 | > 100 | > 100 | > 100 | > 100 | – | –
CN(O)C(=O)CSC(c1cc(F)cc(F)c1)P(=O)(O)O (racemic) | 7.89 | 7.74 | 6.96 | 6.82 | < 3.00 | > 100 | > 100 | > 100 | > 100 | > 100 | > 100 | > 100 | > 100 | 6.89 | > 6700
COc1cc(OC)cc(C(SCC(=O)N(C)O)P(=O)(O)O)c1 (racemic) | 7.70 | 6.80 | 5.36 | 6.80 | < 3.00 | > 100 | > 100 | > 100 | > 100 | > 100 | > 100 | > 100 | > 100 | 6.74 | > 6400
O=CN(O)CCCP(=O)(O)O [FOSMIDOMYCIN SODIUM] | – | 6.66 | – | – | – | – | – | – | – | – | – | – | – | – | –

— ChEMBL document CHEMBL4406820, “Novel reverse thia-analogs of fosmidomycin: Synthesis and antiplasmodial activity” (Eur J Med Chem, 2019)
